Several values for one entry are separate records, joined by “and”; a condition that tells them apart may be missing. Identical values can stand only once. Activity calls are given as the source filed them. The rule behind the calls is not given here.
Legend:
[1] = target: T1, Polyunsaturated fatty acid 5-lipoxygenase (Rattus norvegicus, UniProt P12527); assay: Inhibition of 5-lipoxygenase catalysis in rat basophilic leukemia (RBL) cells by measuring 5-HETE product formation; type: cell-based, RBL-1
T1 sequence (P12527 whole entry): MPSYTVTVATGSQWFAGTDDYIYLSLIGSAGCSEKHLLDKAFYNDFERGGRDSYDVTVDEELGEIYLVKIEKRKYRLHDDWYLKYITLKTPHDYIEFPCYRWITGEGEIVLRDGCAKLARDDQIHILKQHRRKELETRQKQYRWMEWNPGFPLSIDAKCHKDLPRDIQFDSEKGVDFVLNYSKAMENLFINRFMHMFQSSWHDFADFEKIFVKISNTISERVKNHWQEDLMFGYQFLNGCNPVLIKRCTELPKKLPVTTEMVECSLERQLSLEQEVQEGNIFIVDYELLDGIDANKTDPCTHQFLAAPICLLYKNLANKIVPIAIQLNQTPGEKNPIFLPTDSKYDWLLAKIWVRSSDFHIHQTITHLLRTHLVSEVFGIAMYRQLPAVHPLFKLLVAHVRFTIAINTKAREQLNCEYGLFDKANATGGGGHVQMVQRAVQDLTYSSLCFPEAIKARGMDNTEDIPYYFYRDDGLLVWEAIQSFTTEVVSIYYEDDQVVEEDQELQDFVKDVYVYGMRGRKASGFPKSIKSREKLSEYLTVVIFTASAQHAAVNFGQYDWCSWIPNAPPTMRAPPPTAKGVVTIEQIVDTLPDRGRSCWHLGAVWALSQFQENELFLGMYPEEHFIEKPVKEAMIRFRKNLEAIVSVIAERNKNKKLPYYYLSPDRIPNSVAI
Method in brief: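 Crude 20000g supernatant from sonicated rat basophilic leukemia cells used as 5-LO source; 5-HETE product formation measured.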

[2] = Plasma Cmax in rat (PO dose); type: ADME, organism-based; design: route oral
Method in brief: (§1)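 Rats dosed by oral gavage at 200 µmol/kg. Tail-vein blood drawn at about 1 h intervals; plasma analysed by HPLC. Mean of data from two animals.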

[3] = Plasma Tmax in rat (PO dose); type: ADME, organism-based; method in brief: as §1
[4] = system: Rattus norvegicus; assay: In vivo inhibition of rat anaphylaxis leukotriene formation from peritoneal fluids, 1 hr after an oral dose of 200 uM/Kg; Not significant; type: functional, organism-based
Method in brief: (§2)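 Rats given 200 µmol/kg orally 1 h before antibody-antigen challenge inducing peritoneal leukotriene biosynthesis; LTE4 in peritoneal fluid measured. Mean of eight rats; percent inhibition versus control group mean; significance by one-way ANOVA with Tukey's multiple comparison.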

[5] = target: T2, Polyunsaturated fatty acid 5-lipoxygenase (Homo sapiens, UniProt P09917); assay: In vitro 5-lipoxygenase inhibitory activity against calcium ionophore (A23187) induced LTB4 formation in human whole blood.
T2 sequence (P09917 whole entry): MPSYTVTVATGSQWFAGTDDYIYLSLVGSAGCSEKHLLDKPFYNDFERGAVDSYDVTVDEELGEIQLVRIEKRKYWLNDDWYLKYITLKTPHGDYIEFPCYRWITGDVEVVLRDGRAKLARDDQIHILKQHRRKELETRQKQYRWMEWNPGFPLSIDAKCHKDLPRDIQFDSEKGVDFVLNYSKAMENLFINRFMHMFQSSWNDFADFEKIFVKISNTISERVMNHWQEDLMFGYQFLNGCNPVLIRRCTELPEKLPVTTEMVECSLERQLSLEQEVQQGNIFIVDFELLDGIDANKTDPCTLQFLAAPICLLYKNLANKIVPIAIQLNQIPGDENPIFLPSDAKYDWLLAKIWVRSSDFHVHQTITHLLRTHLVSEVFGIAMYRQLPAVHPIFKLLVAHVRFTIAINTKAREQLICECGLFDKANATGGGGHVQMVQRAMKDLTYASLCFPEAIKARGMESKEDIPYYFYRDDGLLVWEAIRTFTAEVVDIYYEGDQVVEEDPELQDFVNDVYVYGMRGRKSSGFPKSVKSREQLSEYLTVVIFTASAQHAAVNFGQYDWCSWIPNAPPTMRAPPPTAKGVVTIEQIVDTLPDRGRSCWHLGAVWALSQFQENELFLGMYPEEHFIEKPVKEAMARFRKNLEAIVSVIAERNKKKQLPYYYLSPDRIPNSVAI

[6] = system: Rattus norvegicus; assay: In vivo inhibition of rat anaphylaxis leukotriene formation from peritoneal fluids, 1 hr after an oral dose of 200 uM/Kg; type: functional; method in brief: as §2
[7] = target: T3, Cyclooxygenase (Rattus norvegicus, UniProt P35355+Q63921); assay: In vitro cyclooxygenase inhibitory activity against calcium ionophore (A23187) induced thromboxane formation in rat polymorphonuclear leukocytes; type: functional, cell-based
T3 sequence (P35355 whole entry): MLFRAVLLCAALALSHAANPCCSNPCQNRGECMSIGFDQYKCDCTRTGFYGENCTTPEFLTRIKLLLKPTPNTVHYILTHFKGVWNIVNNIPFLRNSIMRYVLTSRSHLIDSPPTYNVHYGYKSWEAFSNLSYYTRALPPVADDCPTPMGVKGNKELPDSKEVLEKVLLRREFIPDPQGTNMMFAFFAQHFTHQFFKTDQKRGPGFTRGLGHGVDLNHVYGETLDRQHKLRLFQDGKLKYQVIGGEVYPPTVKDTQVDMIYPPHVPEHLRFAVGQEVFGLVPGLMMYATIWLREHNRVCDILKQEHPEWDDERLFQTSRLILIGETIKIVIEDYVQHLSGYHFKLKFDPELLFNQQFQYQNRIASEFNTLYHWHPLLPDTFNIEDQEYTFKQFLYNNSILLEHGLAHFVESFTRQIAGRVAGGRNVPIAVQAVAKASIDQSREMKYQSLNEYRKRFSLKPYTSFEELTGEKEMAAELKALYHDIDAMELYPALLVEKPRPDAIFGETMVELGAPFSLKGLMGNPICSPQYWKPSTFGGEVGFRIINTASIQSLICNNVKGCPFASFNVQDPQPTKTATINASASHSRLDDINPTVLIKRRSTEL
T3 sequence (Q63921 whole entry): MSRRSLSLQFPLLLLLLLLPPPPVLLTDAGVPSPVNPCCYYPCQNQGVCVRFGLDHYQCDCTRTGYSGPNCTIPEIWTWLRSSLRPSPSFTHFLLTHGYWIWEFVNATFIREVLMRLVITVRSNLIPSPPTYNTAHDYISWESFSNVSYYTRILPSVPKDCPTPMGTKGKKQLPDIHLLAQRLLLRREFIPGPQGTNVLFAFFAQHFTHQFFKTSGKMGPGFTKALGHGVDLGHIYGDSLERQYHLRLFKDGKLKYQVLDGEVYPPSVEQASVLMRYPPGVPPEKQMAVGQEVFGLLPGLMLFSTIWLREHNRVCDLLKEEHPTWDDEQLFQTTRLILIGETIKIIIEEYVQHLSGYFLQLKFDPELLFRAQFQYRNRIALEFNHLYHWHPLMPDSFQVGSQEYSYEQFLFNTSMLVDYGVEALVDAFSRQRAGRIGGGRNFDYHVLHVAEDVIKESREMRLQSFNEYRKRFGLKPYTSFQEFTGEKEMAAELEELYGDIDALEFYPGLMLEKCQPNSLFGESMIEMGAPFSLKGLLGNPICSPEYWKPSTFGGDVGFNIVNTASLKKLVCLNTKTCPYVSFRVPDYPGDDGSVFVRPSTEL
Method in brief: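 Rat polymorphonuclear leukocytes, intact cells, stimulated with calcium ionophore A23187. Thromboxane quantified by enzyme immunoassay. Duplicate assays.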

[8] = target: T4, Cyclooxygenase (Homo sapiens, UniProt P35354+P23219); assay: In vitro cyclooxygenase inhibitory activity against calcium ionophore (A23187) induced thromboxane formation in human whole blood; type: functional, tissue-based
Method in brief: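 Human whole blood stimulated with calcium ionophore A23187. Thromboxane measured by enzyme immunoassay. Assays in duplicate.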

[9] = target: Prostaglandin G/H synthase 1 (Ovis aries) (UniProt P05979); assay: Compound was tested in vitro for inhibition of Prostaglandin G/H synthase sheep seminal vesicle
Chain of Prostaglandin G/H synthase 1 (Ovis aries) (P05979 whole entry, looked up): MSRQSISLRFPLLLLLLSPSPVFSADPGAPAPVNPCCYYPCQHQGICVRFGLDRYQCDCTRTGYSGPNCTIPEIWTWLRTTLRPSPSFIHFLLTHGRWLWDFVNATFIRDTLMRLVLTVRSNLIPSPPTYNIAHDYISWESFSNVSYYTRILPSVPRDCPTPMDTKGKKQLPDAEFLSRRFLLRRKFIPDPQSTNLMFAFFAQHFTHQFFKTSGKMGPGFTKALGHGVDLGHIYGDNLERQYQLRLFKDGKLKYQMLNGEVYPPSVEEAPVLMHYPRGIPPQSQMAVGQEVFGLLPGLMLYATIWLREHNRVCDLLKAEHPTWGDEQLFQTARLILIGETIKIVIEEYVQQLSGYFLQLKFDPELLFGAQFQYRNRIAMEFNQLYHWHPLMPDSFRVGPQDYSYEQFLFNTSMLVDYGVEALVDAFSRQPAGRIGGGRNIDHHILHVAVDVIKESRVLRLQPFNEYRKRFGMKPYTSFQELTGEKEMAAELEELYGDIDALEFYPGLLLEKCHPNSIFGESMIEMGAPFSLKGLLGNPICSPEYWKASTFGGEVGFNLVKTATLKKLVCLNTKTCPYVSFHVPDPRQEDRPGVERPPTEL

[10] = target: T2, Polyunsaturated fatty acid 5-lipoxygenase; assay: In vitro 5-lipoxygenase inhibitory activity against calcium ionophore (A23187) induced LTB4 formation in human whole blood; type: functional, tissue-based
[11] = target: T1, Polyunsaturated fatty acid 5-lipoxygenase; assay: In vitro 5-lipoxygenase inhibitory activity against calcium ionophore (A23187) induced LTB4 formation in rat polymorphonuclear leukocytes; type: functional, cell-based
[12] = Cmax in cynomolgus monkey (PO dose); type: ADME, organism-based, Macaca fascicularis; design: route oral; details: in vivo
Method in brief: (§3)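 Cynomolgus monkeys (n=2) dosed orally, 113 or 112 µmol/kg, as suspension in 0.2% HPMC. Plasma from serial blood samples deproteinized with 2 volumes methanol, run on C18 reversed-phase HPLC (55% acetonitrile, 10 mM acetohydroxamic acid, 8 mM triethylamine acetate, pH 6.5), UV 260 nm against external calibration curve. Mean of two animals.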

[13] = Cmax in rat (PO dose); type: ADME, organism-based; design: route oral; details: in vivo; method in brief: as §1
[14] = T1/2 in dog (PO dose); type: ADME, organism-based; details: in vivo
Method in brief: (§4)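 Dogs (n=2) given 113 or 112 µmol/kg orally. Blood sampled at various times; plasma deproteinized with methanol and quantified by reversed-phase C18 HPLC with UV detection at 260 nm, external calibration. Values are means of two animals.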

[15] = T1/2 in cynomolgus monkey (PO dose); type: ADME, organism-based, Macaca fascicularis; details: in vivo; method in brief: as §3
[16] = Tmax in dog (PO dose); type: ADME, organism-based, Canis lupus familiaris; details: in vivo; method in brief: as §4
[17] = Tmax in cynomolgus monkey (PO dose); type: ADME, organism-based, Macaca fascicularis; details: in vivo; method in brief: as §3
[18] = Tmax in rat (PO dose); type: ADME, organism-based; details: in vivo; method in brief: as §1
[19] = target: T4, Cyclooxygenase; assay: In vitro cyclooxygenase inhibitory activity at 100 uM against calcium ionophore (A23187) induced thromboxane formation in human whole blood; type: functional, tissue-based
Method in brief: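 Human whole blood challenged with calcium ionophore A23187; thromboxane measured by enzyme immunoassay as COX readout. Duplicate assays; percent inhibition at highest tested concentration.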

[20] = target: Cyclooxygenase (Rattus norvegicus) (UniProt P35355+Q63921); assay: In vitro cyclooxygenase inhibitory activity at 100 uM against calcium ionophore (A23187) induced thromboxane formation in rat polymorphonuclear leukocytes; type: functional, cell-based
Method in brief: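 Rat polymorphonuclear leukocytes stimulated with calcium ionophore A23187; thromboxane determined by enzyme immunoassay. Duplicate assays; percent inhibition reported at highest concentration tested.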

[21] = Cmax in dog (PO dose); details: in vivo
[22] = target: Prostaglandin G/H synthase 1 (Ovis aries) (UniProt P05979); assay: Compound at 100 uM was tested in vitro for inhibition of Prostaglandin G/H synthase sheep seminal vesicle

IC50 [1]	Cmax [2]	Tmax [3]	IC50 [5]	Structure (SMILES)	ED50 [4]	ED50 [6]	also measured
11 µM	141 µM	2 h	5.8 µM	CC1CN(c2ccccc2)NC(=O)N1 (stereo unspecified)	–	13 mg/kg	–
–	–	–	2.6 µM	O=C1NC(Oc2ccccc2)CN(c2ccccc2)N1 (stereo unspecified)	inactive	–	–
6.8 µM	48 µM	2 h	20 µM	CC(C)C1CN(c2ccccc2)NC(=O)N1 (stereo unspecified)	–	59 mg/kg	–
6.8 µM	20 µM	2.2 h	–	CC1(C)CN(c2ccccc2)NC(=O)N1	inactive	–	–
–	–	1 h	5.8 µM and 9.2 µM	O=C1NCCN(c2ccccc2)N1	–	7 mg/kg	IC50 [10]: 5.8 µM; IC50 [11]: 4.6 µM; Cmax [12]: 74 µM; Cmax [13]: 130 µM; half-life [14]: 0.8 h; half-life [15]: 1 h; Tmax [16]: 0.3 h; Tmax [17]: 2 h; Tmax [18]: 1 h; inhibition [19]: 0%; inhibition [20]: 28%; Cmax [21]: 132 µM; inhibition [22]: 4%

More lines, now with the values behind:

Structure (SMILES)	IC50 [1]	Cmax [2]	Tmax [3]	IC50 [5]	ED50 [4]	ED50 [6]	also measured
CC1CN(c2cccc(Cl)n2)NC(=O)N1 (stereo unspecified)	3.5 µM	48 µM	2 h	1.6 µM	inactive	–	–
Cc1ccccc1N1CCNC(=O)N1	386 µM	78 µM	2.1 h	–	inactive	–	–
CC1CN(c2cccc(-c3ccco3)c2)NC(=O)N1 (stereo unspecified)	4.8 µM	7 µM	1 h	8.4 µM	inactive	–	–
O=C1NC(Oc2ccc(F)cc2)CN(c2ccccc2)N1 (stereo unspecified)	–	–	–	2.6 µM	inactive	–	–
O=C1NCCN(c2cccc(Br)n2)N1	3.5 µM	79 µM	1 h	4.6 µM	–	41 mg/kg	–
O=C1CCN(c2ccccc2)N1 [PHENIDONE]	–	–	–	–	–	–	IC50 [7]: 13 µM; IC50 [8]: 12 µM; IC50 [9]: 94 µM
Cc1cccc(N2CCNC(=O)N2)n1	5.5 µM	99 µM	1 h	7.9 µM	–	17 mg/kg	–
O=C1NCCN(c2cccc(Cl)c2)N1	5.3 µM	59 µM	2 h	2.1 µM	–	18 mg/kg	–

Source: ChEMBL document CHEMBL1129426, “5-Lipoxygenase inhibitors: synthesis and structure-activity relationships of a series of 1-aryl-2H,4H-tetrahydro-1,2,4-triazin-3-ones” (J Med Chem, 1996)
